Test results taken from ChEMBL document CHEMBL1165892, “Cell cycle disruption and apoptotic activity of 3-aminothiazolo[3,2-a]benzimidazole-2-carbonitrile and its homologues” (2010).
Active and inactive are the calls of the source. The calls are words filed in the database; no cut-off is given here.

What was measured:
MDA-MB-231 [1] = test: Induction of apoptosis in human MDA-MB-231 cells at 100 uM after 24 hrs using annexin V staining by flow cytometry; assay type: functional
Summary of the method: (§1)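 MDA-MB-231 cells were cultured in RPMI 1640 with 100 ml/l FBS and penicillin/streptomycin, then exposed for 24, 48 or 72 h. Harvested cells were stained with annexin V-FITC plus PI using a commercial kit per the manufacturer. Flow cytometry read emission at 530 and […], 10,000 cells per determination. Quadrants scored normal, early apoptotic, late apoptotic and necrotic cells. Results are representative of three experiments.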

MDA-MB-231 [2] = test: Cell cycle arrest in human MDA-MB-231 cells assessed as accumulation at G2/M phase at 100 uM after 24 hrs using propidium staining by flow cytometry; assay type: functional
Summary of the method: (§2)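 MDA-MB-231 cells were grown in RPMI 1640 with 100 ml/l FBS, 100 U/ml penicillin and 100 U/ml streptomycin. They were seeded in 60 mm dishes and held 24 h at 37 °C in humidified 50 ml/l CO₂. Cells were exposed for 24, 48 or 72 h, then resuspended in 50 mM Na citrate with propidium iodide for 30 min. DNA content was read by flow cytometry and phase percentages derived from histograms. Data are representative of three independent experiments.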

MDA-MB-231 [3] = test: Cell cycle arrest in human MDA-MB-231 cells assessed as accumulation at G2/M phase at 100 uM after 72 hrs using propidium staining by flow cytometry; assay type: functional; summary of the method: as §2
MDA-MB-231 [4] = test: Cell cycle arrest in human MDA-MB-231 cells assessed as accumulation at S phase at 100 uM after 24 to 72 hrs using propidium staining by flow cytometry; assay type: functional, cell-based; summary of the method: as §2
MDA-MB-231 [5] = test: Induction of apoptosis in human MDA-MB-231 cells at 100 uM using annexin V staining by flow cytometry; assay type: functional, cell-based; details: TDE = time-dependent effect; summary of the method: as §1
MDA-MB-231 [6] = test: Antiproliferative activity against human MDA-MB-231 cells at 100 uM after 48 hrs
MDA-MB-231 [7] = test: Induction of apoptosis in human MDA-MB-231 cells at 100 uM after 72 hrs using annexin V staining by flow cytometry; assay type: functional; summary of the method: as §1
MDA-MB-231 [8] = test: Cell cycle arrest in human MDA-MB-231 cells assessed as accumulation at G2/M phase at 100 uM after 48 hrs using propidium staining by flow cytometry; assay type: functional; summary of the method: as §2
MDA-MB-231 [9] = test: Cell cycle arrest in human MDA-MB-231 cells decrease of cells at G1 phase at 100 uM after 24 to 72 hrs using propidium staining by flow cytometry; assay type: functional, cell-based; summary of the method: as §2
MDA-MB-231 [10] = test: Induction of apoptosis in human MDA-MB-231 cells at 100 uM after 48 hrs using annexin V staining by flow cytometry; assay type: functional; summary of the method: as §1

Compound: CC(=O)Nc1c(C#N)sc2nc3ccccc3n12
- Activity (MDA-MB-231 [1]): 23.77%
- Activity (MDA-MB-231 [2]): 42%
- Activity (MDA-MB-231 [3]): 45.79%
- Activity (MDA-MB-231 [4]): Active
- Activity (MDA-MB-231 [5]): tde
- Activity (MDA-MB-231 [6]): Active
- Activity (MDA-MB-231 [7]): 80%
- Activity (MDA-MB-231 [8]): 46.22%
- Activity (MDA-MB-231 [9]): Active
- Activity (MDA-MB-231 [10]): 54.59%
